In ChEMBL document CHEMBL1126013, “Synthesis and evaluation of some water-soluble prodrugs and derivatives of taxol with antitumor activity” (J Med Chem, 1992):

What was measured:
B16 [1] = assay: Concentration required to inhibit the proliferation of B16 melanoma cells was determined; format: functional, cell-based; conditions: Mus musculus
B16 [2] = assay: Percentage change in cell number of B16 melanoma cells treated with 10e-5 M dose; format: functional, Mus musculus
Outline: (§1)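 B16 melanoma cells exposed to 10⁻⁵ or 10⁻⁶ M compound for 8 h, then rinsed three times with fresh medium. Cells then grown in drug-free medium for 48 h and counted. Result given as percent change relative to the cell number at time zero. Controls are the average of three experiments.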

B16 [3] = assay: Percentage change in cell number of B16 melanoma cells treated with 10e-6 M dose; format: functional, Mus musculus; outline: as §1
B16 [4] = assay: Relative effect on B16 melanoma cell proliferation was determined [IC50 (taxol)/IC50 (derivative)]; format: functional, Mus musculus
Bos taurus = organism: Bos taurus; assay: Relative effect on microtubular assembly (Tubulin polymerized by derivative/tubulin polymerized by taxol); format: functional
Outline: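 Bovine brain tubulin, purified from microtubule-associated proteins by phosphocellulose chromatography, used at 10 μM. Turbidity followed at 350 nm. Polymer pelleted at 200000g, 37 °C, 4 min, depolymerized on ice, and protein measured by Bradford.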

Mus musculus [5] = assay: Initial average tumor weight was measured in mice induced with human mammary carcinoma at a dose of 15 mg/Kg; format: functional
Outline: (§2)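 MX-1 human mammary carcinoma xenograft implanted under the renal capsule in mice. Study run at the National Cancer Institute following NIH Publication No. 84-2635. Tumor weights recorded at the start and at the end. Survivors counted after 11 days. %T/C = (Δ tumor weight treated/Δ tumor weight control) × 100 where the tumor grows, and (Δ tumor weight treated/initial control tumor weight) × 100 where it regresses.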

Mus musculus [6] = assay: Initial average tumor weight was measured in mice induced with human mammary carcinoma at a dose of 22.4 mg/Kg; format: functional; outline: as §2
Mus musculus [7] = assay: Initial average tumor weight was measured in mice induced with human mammary carcinoma at a dose of 4.45 mg/Kg; format: functional; outline: as §2
Mus musculus [8] = assay: Initial average tumor weight was measured in mice induced with human mammary carcinoma at a dose of 6.67 mg/Kg; format: functional; outline: as §2
Mus musculus [9] = assay: Initial average tumor weight was measured in mice induced with human mammary carcinoma at a dose of 10 mg/Kg; format: functional; outline: as §2
Mus musculus [10] = assay: Number of survivors after 11 days at a dose of 15 mg/Kg tested in 6 mice; format: functional
Outline: (§3)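 MX-1 human mammary carcinoma xenograft implanted under the renal capsule of mice. The study was run at the National Cancer Institute following the procedures of NIH Publication No. 84-2635. Average tumor weight was recorded at the start and end of treatment, and survivors were counted after 11 days. Dosed groups were compared with an untreated control group.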

Mus musculus [11] = assay: Number of survivors after 11 days at a dose of 22.4 mg/Kg tested in 6 mice; format: functional; outline: as §3
Mus musculus [12] = assay: Number of survivors after 11 days at a dose of 4.45 mg/Kg tested in 5 mice; format: functional; outline: as §3
Mus musculus [13] = assay: Tumor growth or regression measured as Percent treated by control at a dose of 6.67 mg/Kg to mice with MX-1 xenograft; CR refers to complete remission or when the tumor is no longer detectable; format: functional, organism-based
Outline: (§4)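 Subrenal capsule human mammary carcinoma (MX-1) xenograft in mice, run at the National Cancer Institute by NIH Publication No. 84-2635 procedures. Initial and final average tumor weights recorded, with survivors counted after 11 days. %T/C is (Δ tumor weight treated/Δ tumor weight controls)×100 for growing tumors. For regressing tumors it is (Δ tumor weight treated/initial control tumor weight)×100.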

Mus musculus [14] = assay: Tumor growth or regression measured as Percent treated by control at a dose of 22.4 mg/Kg to mice with MX-1 xenograft; Tox refers to toxicity or when < 65% of the animals survive the test; format: functional, organism-based; outline: as §2
Mus musculus [15] = assay: Tumor growth or regression measured as Percent treated by control at a dose of 4.45 mg/Kg to mice with MX-1 xenograft; CR refers to complete remission or when the tumor is no longer detectable; format: functional, organism-based; outline: as §4
Mus musculus [16] = assay: Number of survivors after 11 days at a dose of 10 mg/Kg tested in 6 mice; format: functional; outline: as §3
Mus musculus [17] = assay: Tumor growth or regression measured as Percent treated by control at a dose of 10 mg/Kg to mice with MX-1 xenograft; format: functional; outline: as §2
Mus musculus [18] = assay: Tumor growth or regression measured as Percent treated by control at a dose of 15 mg/Kg to mice with MX-1 xenograft; CR refers to complete remission or when the tumor is no longer detectable; format: functional, organism-based; outline: as §2
Mus musculus [19] = assay: Number of survivors after 11 days at a dose of 6.67 mg/Kg tested in 5 mice; format: functional; outline: as §3
Mus musculus [20] = assay: Final average tumor weight was measured in mice induced with human mammary carcinoma at a dose of 4.45 mg/Kg; format: functional; outline: as §2
Mus musculus [21] = assay: Final average tumor weight was measured in mice induced with human mammary carcinoma at a dose of 22.4 mg/Kg; format: functional; outline: as §2
Mus musculus [22] = assay: Final average tumor weight was measured in mice induced with human mammary carcinoma at a dose of 10 mg/Kg; format: functional; outline: as §2
Mus musculus [23] = assay: Final average tumor weight was measured in mice induced with human mammary carcinoma at a dose of 15 mg/Kg; format: functional; outline: as §2
Mus musculus [24] = assay: Final average tumor weight was measured in mice induced with human mammary carcinoma at a dose of 6.67 mg/Kg; format: functional; outline: as §2
Mus musculus [25] = assay: Antitumor activity of taxoland the derivative against mammary carcinoma xenograft in mice; format: functional; outline: as §2

## CC(=O)O[C@H]1C(=O)[C@@]2(C)[C@H]([C@H](OC(=O)c3ccccc3)[C@]3(O)C[C@H](OC(=O)[C@H](O)[C@@H](NC(=O)c4ccccc4)c4ccccc4)C(C)=C1C3(C)C)[C@]1(OC(C)=O)CO[C@@H]1C[C@@H]2O [PACLITAXEL]
B16 [1]
  IC50: 19 nM
B16 [2]
  Change in cell number: 75%
B16 [3]
  Change in cell number: 252%
B16 [4]
  Relative effect: 1
Bos taurus
  Relative effect: 1
Mus musculus [5]
  Initial average tumor weight: 0.81 mg
Mus musculus [6]
  Initial average tumor weight: 0.6 mg
Mus musculus [7]
  Initial average tumor weight: 0.79 mg
Mus musculus [8]
  Initial average tumor weight: 0.74 mg
Mus musculus [9]
  Initial average tumor weight: 0.58 mg
Mus musculus [10]
  No. of survivors: 6
Mus musculus [11]
  No. of survivors: 3
Mus musculus [12]
  No. of survivors: 5
Mus musculus [13]
  T/C: Complete remission
Mus musculus [14]
  T/C: Toxic
Mus musculus [15]
  T/C: Complete remission
Mus musculus [16]
  No. of survivors: 6
Mus musculus [17]
  T/C: -84%
Mus musculus [18]
  T/C: Complete remission
Mus musculus [19]
  No. of survivors: 5
Mus musculus [20]
  Final average tumor weight: 0 mg
Mus musculus [21]
  Final average tumor weight: 0 mg
Mus musculus [22]
  Final average tumor weight: 0.09 mg
Mus musculus [23]
  Final average tumor weight: 0 mg
Mus musculus [24]
  Final average tumor weight: 0 mg
Mus musculus [25]
  Relative antitumor activity: 1
